Experimental data as given in PMC4797290 (Nucleic Acids Research, 2016).
No end group written: not given here.

Experiments:
Assay type in all cases: cell-based, Escherichia coli
[1] = tested on: E. coli SQ110 DTC 23S rRNA A2503C/A2059G double mutant; assay: MIC determination, E. coli SQ110 DTC 2503C/2059G double mutant; settings: 23S rRNA double mutant; highest concentration 100 μM
In short: (§1)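 E. coli SQ110 DTC background (single chromosomal rrn allele, tolC knockout) carrying 23S rRNA mutations. Cells grown exponentially in LB, diluted to A650 0.005 in 96-well plates. Peptide added in LB and 2-fold serially diluted from a top final concentration of 100 μM. Incubated overnight at 37°C with shaking. Growth read by alamarBlue addition.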

[2] = tested on: E. coli SQ110 DTC 23S rRNA A2503C mutant; assay: MIC determination, E. coli SQ110 DTC 2503C mutant; settings: 23S rRNA mutant 2503C; highest concentration 100 μM
In short: as §1

[3] = tested on: E. coli SQ110 DTC 23S rRNA 2059C mutant; assay: MIC determination, E. coli SQ110 DTC 2059C mutant; settings: 23S rRNA mutant 2059C, first line so labelled (r6); highest concentration 100 μM
In short: as §1

RRIRPRPPRLPRPRPRPLPFPRPGPRPIPRPLPFP [Bac7_1–35]
0.75 µmol/L: MIC, SQ110 DTC 2503C/2059G [1] | MIC, SQ110 DTC 2503C [2] | MIC, SQ110 DTC 2059C [3]
